Columns and labels:
Mus musculus [1] = assay: Toxicity in C57BL/6J mouse assessed as decrease in blood urea nitrogen level at 5 mg/kg, ip treated daily for 7 consecutive days measured after 24 hrs post last dose […]; settings: in vivo
[2] = tested on: Lewis lung carcinoma cell line; assay: Cytotoxicity against mouse LLC cells harboring […] assessed as reduction in cell viability after 24 hrs by MTT assay; format: functional, cell-based
In short: (§1)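 Cells exposed to compounds; viability read at 24, 48 and 72 h. Every experiment run in triplicate.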

Mus musculus [3] = assay: Toxicity in C57BL/6J mouse assessed as increase in glutamate dehydrogenase level at 5 mg/kg, ip treated daily for 7 consecutive days measured after 24 hrs post last dose […]; format: organism-based; settings: in vivo
In short: (§2)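 Female C57BL6 mice given 5 mg/kg i.p. daily for 7 days; blood taken at sacrifice 24 h after last dose for clinical chemistry panel: electrolytes, minerals, total protein, albumin, globulin, A/G ratio, BUN, ALT, AST, GLDH, cholestasis markers, ALP, bilirubin, amylase, creatine kinase.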

D(1B) dopamine receptor = D(1B) dopamine receptor (Homo sapiens, UniProt P21918); assay: Displacement of [3H]SCH23390 from human dopamine D5 receptor expressed in HEK293T cells by radioligand binding assay; format: cell-based
Mus musculus [4] = assay: Toxicity in C57BL/6J mouse assessed as reduction in alkaline phosphatase level at 5 mg/kg, ip treated daily for 7 consecutive days measured after 24 hrs post last dose […]; format: organism-based; settings: in vivo
In short: as §2

Mu-type opioid receptor = Mu-type opioid receptor (Homo sapiens, UniProt P35372); assay: Displacement of [3H]DAMGO from human MOR expressed in HEK cells by radioligand binding assay relative to control; format: cell-based; parameters: concentration or dose not given beside the values; settings: concentration not given here
NIH3T3 = assay: Cytotoxicity against mouse NIH/3T3 cells assessed as reduction in cell viability after 48 hrs by MTT assay; format: cell-based; settings: NIH3T3, 48 h
In short: as §1

[5] = target: Delta-type opioid receptor (Homo sapiens, UniProt P41143); assay: Displacement of [3H]DADLE from human DOR expressed in HEK cells by radioligand binding assay; format: cell-based; settings: read-out: Ki
[6] = target: Kappa-type opioid receptor (Homo sapiens, UniProt P41145); assay: Displacement of [3H]U69593 from KOR (unknown origin) expressed in HEK cells by radioligand binding assay relative to control; format: cell-based; parameters: concentration or dose not given beside the values; settings: concentration not given here
Histamine H2 receptor = Histamine H2 receptor (Homo sapiens, UniProt P25021); assay: Displacement of [3H]Cimetidine from human H2 receptor expressed in HEK cells by radioligand binding assay; format: cell-based
MDA-MB-231 [7] = assay: Cytotoxicity against human MDA-MB-231 cells assessed as reduction in cell viability after 72 hrs by MTT assay; format: functional, cell-based; settings: MDA-MB-231, 72 h
In short: as §1

[8] = target: T1, 5-hydroxytryptamine receptor 7 (Homo sapiens, UniProt P34969); assay: Displacement of [3H]LSD from human 5-HT7A receptor expressed in HEK cells by radioligand binding assay relative to control; format: cell-based
D(2) dopamine receptor = D(2) dopamine receptor (Homo sapiens, UniProt P14416); assay: Displacement of [3H]N-methylspiperone from human dopamine D2 receptor expressed in stable fibroblast cells by radioligand binding assay; format: cell-based
[9] = target: T1, 5-hydroxytryptamine receptor 7; assay: Displacement of [3H]LSD from human 5-HT7A receptor expressed in HEK cells by radioligand binding assay; format: cell-based
D(4) dopamine receptor = target: T2, D(4) dopamine receptor (Homo sapiens, UniProt P21917); assay: Displacement of [3H]N-methylspiperone from human dopamine D4 receptor by radioligand binding assay
T2 sequence (P21917 whole entry): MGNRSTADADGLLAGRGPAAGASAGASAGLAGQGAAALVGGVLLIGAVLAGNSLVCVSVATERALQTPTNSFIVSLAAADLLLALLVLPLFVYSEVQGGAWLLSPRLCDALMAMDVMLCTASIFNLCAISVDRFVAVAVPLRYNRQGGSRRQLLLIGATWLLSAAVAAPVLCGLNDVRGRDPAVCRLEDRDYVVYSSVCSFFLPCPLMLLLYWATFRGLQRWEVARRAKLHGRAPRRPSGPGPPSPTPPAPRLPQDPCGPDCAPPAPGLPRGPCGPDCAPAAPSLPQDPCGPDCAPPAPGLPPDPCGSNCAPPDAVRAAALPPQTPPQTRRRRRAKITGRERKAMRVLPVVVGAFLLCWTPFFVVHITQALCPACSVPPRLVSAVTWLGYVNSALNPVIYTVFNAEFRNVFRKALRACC

[10] = target: 5-hydroxytryptamine receptor 1D (Homo sapiens, UniProt P28221); assay: Displacement of [3H]5-CT from human 5-HT1D receptor expressed in HEK293T cells by radioligand binding assay; format: cell-based; settings: read-out: Ki
[11] = target: 5-hydroxytryptamine receptor 2A (Homo sapiens, UniProt P28223); assay: Displacement of [3H]Ketanserin from 5-HT2A receptor (unknown origin) by radioligand binding assay relative to control; parameters: concentration or dose not given beside the values; settings: concentration not given here
[12] = target: T3, 5-hydroxytryptamine receptor 1A (Homo sapiens) (UniProt P08908); assay: Displacement of [3H]-Way100635 from human 5HT1A receptor expressed in stable CHO cell membranes by radioligand binding assay relative to control; parameters: concentration or dose not given beside the values; settings: concentration not given here
T3 sequence (whole entry): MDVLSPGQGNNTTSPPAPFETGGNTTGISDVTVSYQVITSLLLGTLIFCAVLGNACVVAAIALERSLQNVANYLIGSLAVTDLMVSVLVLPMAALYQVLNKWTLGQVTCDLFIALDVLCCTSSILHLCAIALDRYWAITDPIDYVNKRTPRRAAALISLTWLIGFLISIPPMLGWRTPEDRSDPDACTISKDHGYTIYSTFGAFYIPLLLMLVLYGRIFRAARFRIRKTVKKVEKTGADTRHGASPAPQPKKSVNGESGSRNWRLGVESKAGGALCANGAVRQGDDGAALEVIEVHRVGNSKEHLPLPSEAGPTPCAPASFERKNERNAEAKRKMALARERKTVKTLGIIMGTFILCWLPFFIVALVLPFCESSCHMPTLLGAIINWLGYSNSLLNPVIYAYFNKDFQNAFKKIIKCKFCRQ

[13] = target: T4, D(4) dopamine receptor (Homo sapiens) (UniProt P21917); assay: Displacement of [3H]N-methylspiperone from human dopamine D4 receptor by radioligand binding assay relative to control; parameters: concentration or dose not given beside the values; settings: concentration not given here
T4 sequence (whole entry): T2 sequence (P21917 whole entry)

[14] = target: 5-hydroxytryptamine receptor 6 (Homo sapiens, UniProt P50406); assay: Displacement of [3H]LSD from human 5-HT6 receptor expressed in HEK cells by radioligand binding assay; format: cell-based
MDA-MB-231 [15] = assay: Cytotoxicity against human MDA-MB-231 cells assessed as reduction in cell viability after 48 hrs by MTT assay; format: functional, cell-based; settings: MDA-MB-231, 48 h
In short: as §1

[16] = tested on: Lewis lung carcinoma cell line; assay: Cytotoxicity against mouse LLC cells harboring […] assessed as reduction in cell viability after 48 hrs by MTT assay; format: functional, cell-based
In short: as §1

[17] = target: 5-hydroxytryptamine receptor 2B (Homo sapiens, UniProt P41595); assay: Displacement of [3H]LSD from human 5-HT2B receptor expressed in HEK cells by radioligand binding assay relative to control; format: cell-based; parameters: concentration or dose not given beside the values; settings: concentration not given here
D(1A) dopamine receptor = D(1A) dopamine receptor (Homo sapiens, UniProt P21728); assay: Displacement of [3H]SCH23390 from human dopamine D1 receptor expressed in HEK293T cells by radioligand binding assay; format: cell-based
Histamine H1 receptor = Histamine H1 receptor (Homo sapiens, UniProt P35367); assay: Displacement of [3H]Pyrilamine from human H1 receptor expressed in HEK cells by radioligand binding assay; format: cell-based; settings: read-out: Ki

T1 sequence (P34969 whole entry): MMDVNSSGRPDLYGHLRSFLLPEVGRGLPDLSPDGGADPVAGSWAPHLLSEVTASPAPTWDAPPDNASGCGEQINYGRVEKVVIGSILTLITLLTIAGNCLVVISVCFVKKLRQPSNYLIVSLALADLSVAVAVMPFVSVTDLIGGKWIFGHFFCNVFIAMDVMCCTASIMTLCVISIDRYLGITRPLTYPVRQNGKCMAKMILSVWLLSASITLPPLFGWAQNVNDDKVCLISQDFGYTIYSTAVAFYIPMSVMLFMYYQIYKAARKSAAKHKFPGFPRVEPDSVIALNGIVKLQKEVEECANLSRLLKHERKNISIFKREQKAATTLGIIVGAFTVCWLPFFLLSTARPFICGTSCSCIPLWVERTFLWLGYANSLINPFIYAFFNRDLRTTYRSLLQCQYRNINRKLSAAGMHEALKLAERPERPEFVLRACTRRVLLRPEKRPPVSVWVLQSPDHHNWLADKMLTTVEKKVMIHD
Sequence of 5-hydroxytryptamine receptor 2B (P41595 whole entry): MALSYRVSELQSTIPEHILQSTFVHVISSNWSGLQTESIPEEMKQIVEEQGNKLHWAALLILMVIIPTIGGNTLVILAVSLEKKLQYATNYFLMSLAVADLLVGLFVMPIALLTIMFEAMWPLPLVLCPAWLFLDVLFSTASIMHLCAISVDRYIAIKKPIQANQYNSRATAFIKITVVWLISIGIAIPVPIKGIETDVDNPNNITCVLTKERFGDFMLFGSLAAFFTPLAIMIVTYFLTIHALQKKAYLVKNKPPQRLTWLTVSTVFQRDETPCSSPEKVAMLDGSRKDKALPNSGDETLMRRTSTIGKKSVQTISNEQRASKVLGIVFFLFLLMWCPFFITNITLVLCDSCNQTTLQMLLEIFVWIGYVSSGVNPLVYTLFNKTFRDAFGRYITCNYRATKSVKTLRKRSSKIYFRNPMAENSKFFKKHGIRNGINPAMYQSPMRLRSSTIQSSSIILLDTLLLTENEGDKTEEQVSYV
Sequence of 5-hydroxytryptamine receptor 1D (P28221 whole entry): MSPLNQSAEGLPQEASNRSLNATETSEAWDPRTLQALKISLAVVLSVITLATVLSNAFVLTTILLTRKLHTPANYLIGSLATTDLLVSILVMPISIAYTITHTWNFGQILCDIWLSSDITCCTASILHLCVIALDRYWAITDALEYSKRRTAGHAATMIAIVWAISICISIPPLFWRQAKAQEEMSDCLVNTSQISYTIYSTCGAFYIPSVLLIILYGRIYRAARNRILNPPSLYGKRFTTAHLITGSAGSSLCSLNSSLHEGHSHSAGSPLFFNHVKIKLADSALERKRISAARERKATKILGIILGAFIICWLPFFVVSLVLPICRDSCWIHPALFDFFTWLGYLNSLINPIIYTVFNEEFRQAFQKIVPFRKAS
Sequence of 5-hydroxytryptamine receptor 6 (P50406 whole entry): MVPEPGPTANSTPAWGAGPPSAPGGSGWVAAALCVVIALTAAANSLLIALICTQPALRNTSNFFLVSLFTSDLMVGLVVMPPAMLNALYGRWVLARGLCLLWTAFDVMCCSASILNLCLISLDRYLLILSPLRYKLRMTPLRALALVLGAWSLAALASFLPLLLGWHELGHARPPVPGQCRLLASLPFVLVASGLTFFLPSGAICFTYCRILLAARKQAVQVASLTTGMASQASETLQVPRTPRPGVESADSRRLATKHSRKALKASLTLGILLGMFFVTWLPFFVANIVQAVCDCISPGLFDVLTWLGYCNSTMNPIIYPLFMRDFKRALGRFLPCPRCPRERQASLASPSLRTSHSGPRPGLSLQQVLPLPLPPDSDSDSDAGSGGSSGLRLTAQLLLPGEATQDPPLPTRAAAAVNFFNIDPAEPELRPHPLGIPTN
Sequence of D(1A) dopamine receptor (P21728 whole entry): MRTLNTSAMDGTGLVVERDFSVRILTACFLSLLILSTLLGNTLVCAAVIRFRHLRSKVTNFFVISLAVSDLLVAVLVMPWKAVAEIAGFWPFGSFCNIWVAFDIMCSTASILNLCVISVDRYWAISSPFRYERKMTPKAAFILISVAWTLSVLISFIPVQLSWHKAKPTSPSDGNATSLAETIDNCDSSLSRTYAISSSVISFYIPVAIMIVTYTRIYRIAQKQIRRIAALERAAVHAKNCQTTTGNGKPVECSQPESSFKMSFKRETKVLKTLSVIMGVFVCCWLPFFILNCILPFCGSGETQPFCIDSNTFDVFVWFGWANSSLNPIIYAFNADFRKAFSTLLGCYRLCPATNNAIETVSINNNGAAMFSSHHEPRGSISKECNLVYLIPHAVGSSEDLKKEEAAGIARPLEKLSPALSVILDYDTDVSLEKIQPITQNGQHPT
Sequence of D(1B) dopamine receptor (P21918 whole entry): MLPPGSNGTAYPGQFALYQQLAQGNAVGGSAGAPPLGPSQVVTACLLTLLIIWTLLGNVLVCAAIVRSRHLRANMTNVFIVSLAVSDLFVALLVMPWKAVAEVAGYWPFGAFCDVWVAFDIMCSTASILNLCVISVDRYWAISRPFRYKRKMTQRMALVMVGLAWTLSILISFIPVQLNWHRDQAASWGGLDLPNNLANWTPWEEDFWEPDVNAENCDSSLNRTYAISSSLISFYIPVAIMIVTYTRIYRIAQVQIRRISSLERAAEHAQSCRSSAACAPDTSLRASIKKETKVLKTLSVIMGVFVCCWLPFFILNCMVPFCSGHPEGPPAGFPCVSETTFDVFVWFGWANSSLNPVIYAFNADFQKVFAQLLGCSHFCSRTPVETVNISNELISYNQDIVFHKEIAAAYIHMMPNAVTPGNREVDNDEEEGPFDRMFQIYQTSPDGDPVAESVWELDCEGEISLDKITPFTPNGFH
Sequence of Delta-type opioid receptor (P41143 whole entry): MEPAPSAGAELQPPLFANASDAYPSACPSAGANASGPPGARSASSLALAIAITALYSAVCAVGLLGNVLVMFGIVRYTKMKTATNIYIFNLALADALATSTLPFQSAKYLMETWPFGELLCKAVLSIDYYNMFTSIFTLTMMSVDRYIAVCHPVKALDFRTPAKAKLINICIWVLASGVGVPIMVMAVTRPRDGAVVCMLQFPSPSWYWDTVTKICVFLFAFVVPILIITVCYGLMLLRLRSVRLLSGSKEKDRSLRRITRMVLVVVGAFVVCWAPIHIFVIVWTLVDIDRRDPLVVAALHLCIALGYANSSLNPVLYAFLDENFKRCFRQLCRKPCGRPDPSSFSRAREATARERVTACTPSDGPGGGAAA
Sequence of Kappa-type opioid receptor (P41145 whole entry): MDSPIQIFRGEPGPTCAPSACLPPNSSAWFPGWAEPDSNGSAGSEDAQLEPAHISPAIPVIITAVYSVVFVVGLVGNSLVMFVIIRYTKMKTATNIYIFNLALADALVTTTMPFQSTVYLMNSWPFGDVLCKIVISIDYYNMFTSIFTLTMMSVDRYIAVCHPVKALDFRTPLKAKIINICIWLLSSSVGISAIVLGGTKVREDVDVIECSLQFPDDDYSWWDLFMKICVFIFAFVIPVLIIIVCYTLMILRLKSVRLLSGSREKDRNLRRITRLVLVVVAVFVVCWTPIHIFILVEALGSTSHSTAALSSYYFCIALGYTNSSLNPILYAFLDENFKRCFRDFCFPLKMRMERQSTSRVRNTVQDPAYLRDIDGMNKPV
Sequence of Histamine H2 receptor (P25021 whole entry): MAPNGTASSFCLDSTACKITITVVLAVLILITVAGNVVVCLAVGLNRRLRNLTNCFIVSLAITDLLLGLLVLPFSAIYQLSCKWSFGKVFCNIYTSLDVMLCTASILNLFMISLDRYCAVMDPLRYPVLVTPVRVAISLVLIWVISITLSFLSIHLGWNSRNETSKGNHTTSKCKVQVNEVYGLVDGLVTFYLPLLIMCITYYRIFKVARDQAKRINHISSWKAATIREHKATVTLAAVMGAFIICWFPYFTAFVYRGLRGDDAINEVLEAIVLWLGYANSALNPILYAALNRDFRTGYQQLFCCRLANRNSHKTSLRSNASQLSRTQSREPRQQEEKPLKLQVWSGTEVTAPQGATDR
Sequence of D(2) dopamine receptor (P14416 whole entry): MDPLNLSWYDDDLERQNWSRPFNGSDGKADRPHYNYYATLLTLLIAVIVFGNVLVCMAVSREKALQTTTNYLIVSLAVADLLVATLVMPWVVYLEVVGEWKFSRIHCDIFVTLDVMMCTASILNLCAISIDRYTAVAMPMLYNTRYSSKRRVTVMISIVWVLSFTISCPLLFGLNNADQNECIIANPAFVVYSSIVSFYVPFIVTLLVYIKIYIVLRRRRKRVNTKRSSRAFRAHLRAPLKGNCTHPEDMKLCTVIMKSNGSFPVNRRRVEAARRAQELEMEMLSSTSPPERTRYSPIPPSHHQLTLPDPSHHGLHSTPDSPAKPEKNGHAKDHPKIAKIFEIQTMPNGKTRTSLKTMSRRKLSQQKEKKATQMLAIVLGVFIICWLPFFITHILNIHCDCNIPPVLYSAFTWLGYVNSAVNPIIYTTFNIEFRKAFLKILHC
Sequence of Mu-type opioid receptor (P35372 whole entry): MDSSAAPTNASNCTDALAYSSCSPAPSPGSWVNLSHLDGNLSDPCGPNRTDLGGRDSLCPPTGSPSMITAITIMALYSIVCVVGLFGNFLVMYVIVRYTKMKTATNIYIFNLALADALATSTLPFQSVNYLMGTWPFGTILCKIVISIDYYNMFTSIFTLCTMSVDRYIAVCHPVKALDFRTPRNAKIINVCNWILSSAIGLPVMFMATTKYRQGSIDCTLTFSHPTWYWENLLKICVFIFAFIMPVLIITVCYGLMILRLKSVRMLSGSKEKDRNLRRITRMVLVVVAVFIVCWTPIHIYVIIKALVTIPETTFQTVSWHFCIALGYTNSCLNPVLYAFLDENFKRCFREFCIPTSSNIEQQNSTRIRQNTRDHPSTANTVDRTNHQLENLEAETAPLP

Row | SMILES | Activity (Mus musculus [1]) | IC50 [2] | Activity (Mus musculus [3]) | Ki (D(1B) dopamine receptor) | Activity (Mus musculus [4]) | inhibition (Mu-type opioid receptor) | IC50 (NIH3T3) | Ki [5] | inhibition [6] | IC50 (MDA-MB-231 [7]) | inhibition (INH) [8] | Ki (D(2) dopamine receptor) | Ki [9] | Ki (D(4) dopamine receptor) | Ki [10] | inhibition [11] | inhibition [12] | inhibition [13] | Ki [14] | IC50 (MDA-MB-231 [15]) | also measured
1 | OC1(c2ccc(Cl)c(C(F)(F)F)c2)CCN(CCCCC(c2ccc(F)cc2)c2ccc(F)cc2)CC1 | Non-Toxic | 5600 nM | Non-Toxic | 529 nM | Non-Toxic | 89% | 5300 nM | 1410 nM | 96% | 4800 nM | 84.9% | 194 nM | 969 nM | 385 nM | 844 nM | 96.3% | 85% | 96.9% | 1670 nM | 5700 nM | Ki (Histamine H2 receptor; read-out: Ki): 546 nM; IC50 [16]: 4100 nM; inhibition [17]: 93.3%; Ki (D(1A) dopamine receptor): 798 nM
2 | COc1ccc(N(CCCCN2CCC(O)(c3ccc(Cl)c(C(F)(F)F)c3)CC2)c2ccc(OC)cc2)cc1 | Non-Toxic | 6300 nM | Non-Toxic | 623 nM | Non-Toxic | 76.8% | 11000 nM | 10000 nM | 65.8% | 5400 to 7100 nM | 55.2% | 417 nM | 949 nM | 459 nM | 10000 nM | 94.1% | 57.3% | 73% | 1400 nM | 7100 nM | Ki (Histamine H2 receptor): Not Active; Ki (Histamine H1 receptor): 7030 nM; IC50 [16]: 4000 nM; inhibition [17]: 77.5%; Ki (D(1A) dopamine receptor): 10000 nM
